Bioassay records: PubChem BioAssay, Johns Hopkins Ion Channel Center
MrgX1 agonist: agonists of human MrgX1 receptor, primary screen, HEK293 cells, Fluo-4 calcium flux; Fluo-4 calcium fluorescence, agonist mode; active compounds read high; B-score at 10 µM; 310,000 tested, 0.44% active; AID 588627, 2011;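 active means calcium response B-score plate-corrected fluorescence ratio at least 3 library SD, with starting fluorescence B-score inside 5 SD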
Target sequence (Q96LB2 whole entry, looked up): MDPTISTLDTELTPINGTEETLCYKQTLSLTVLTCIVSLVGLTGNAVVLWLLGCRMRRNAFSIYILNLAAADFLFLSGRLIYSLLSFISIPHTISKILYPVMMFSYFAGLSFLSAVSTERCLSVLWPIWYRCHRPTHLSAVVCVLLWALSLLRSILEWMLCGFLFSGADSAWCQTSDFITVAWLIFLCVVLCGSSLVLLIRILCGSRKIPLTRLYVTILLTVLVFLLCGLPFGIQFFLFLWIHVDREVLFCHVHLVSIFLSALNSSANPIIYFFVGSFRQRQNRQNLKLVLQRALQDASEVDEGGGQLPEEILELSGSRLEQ
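Assay system: MrgX1-expressing HEK293 cells / Amount: fifteen thousand cells per well / Doses: test compound in the initial addition of three / Timing: cells plated overnight, dye loaded 0.5 h 37 °C, 0.5 h room temperature / Technique: kinetic calcium dye fluorescence, Fluo-4 NW / Control set: positive and negative controls per plate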
RGS4 block: RGS4 inhibitors, primary screen, cell-based, HEK293 M3R inducible RGS4, calcium flux; Regulator of G-protein signaling 4 (Homo sapiens), P49798; 310,000 tested, 0.45% active; B-score at 10 µM; Fluo-4 calcium flux; active compounds read high; triggered by carbachol at its EC20;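 active means B-score, a plate-corrected calcium signal, over three deviations above library mean, with baseline fluorescence within five deviations of library mean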;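 further: RGS4 expression induced by doxycycline in cells with stable M3 receptor; B-score is computed from the integrated fluorescence ratio over baseline after carbachol; higher B-score means a larger calcium signal and so more RGS4 inhibition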
Target sequence (P49798 whole entry, looked up): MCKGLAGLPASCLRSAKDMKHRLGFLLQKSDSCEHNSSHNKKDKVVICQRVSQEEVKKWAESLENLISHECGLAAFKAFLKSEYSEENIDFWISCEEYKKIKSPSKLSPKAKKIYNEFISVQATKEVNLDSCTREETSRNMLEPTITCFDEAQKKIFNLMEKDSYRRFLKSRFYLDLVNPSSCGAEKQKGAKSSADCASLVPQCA
MrgX1 antagonist: antagonists of human MrgX1 receptor, primary screen, HEK293 cells, Fluo-4 calcium flux | B-score at 10 µM | BAM8-22 antagonism; active compounds read low | 310,000 tested, 1.3% active | AID 588676, 2011;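 active means calcium-response B-score plate-corrected more than 3 library SD below zero, starting fluorescence within 5 deviations, no agonist response on first addition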;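 further: peak minus trough fluorescence over baseline after final BAM8-22 challenge near maximal dose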
RGS4 act: RGS4 potentiators or activators, primary screen, cell-based, HEK293 M3R inducible RGS4, calcium flux; carbachol calcium flux Fluo4; active compounds read low; B-score at 10 µM; 310,000 tested, 0.92% active;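 active means B-score of the integrated calcium signal more than 4 SD below the library mean, with starting fluorescence not abnormally high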;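 further: negative B-score means reduced calcium response which marks RGS4 activation or potentiation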
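test system = HEK293 cells with stable M3R and inducible RGS4 | schedule = recording 10 s baseline at 1 Hz, 100 s post-agonist | technique = Fluo4-AM (2 µM) calcium-flux fluorescence, kinetic read | measure = Agonist-evoked peak-minus-minimum fluorescence over baseline, integrated ratio, B score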
MrgX1 allo act: positive allosteric modulators of MrgX1, primary screen, HEK293 cells, Fluo-4 calcium flux. FDSS; active compounds read high. B-score at 10 µM. Mas-related G-protein coupled receptor member X1 (Homo sapiens), Q96LB2. 310,000 tested, 0.63% active. AID 588675, 2011;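 active means plate-corrected calcium response at least 3 library SD above typical, normal starting fluorescence, not activating the receptor alone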;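 further: compound read alongside a low EC10 to EC30 dose of BAM8-22 agonist; peak minus trough fluorescence over baseline measured at the second addition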
RGS4 inh valid: enhanced carbachol calcium response, M3R/RGS4 cells, RGS4 inhibitor project, cell-based, validation screen, HEK293 M3R/RGS4, calcium flux; calcium response, % at 10 µM; shares compounds with RGS4 block; 1,700 tested, 65% active; carbachol calcium Fluo-4 fluorescence; carbachol added at its EC20; 0 = buffer wells, 100 = carbachol control;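 active means duplicate-averaged calcium response above the buffer-only control mean plus 5 SD of those controls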;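 further: integrated fluorescence ratio F max minus min over baseline F0; higher response in RGS4-induced cells means RGS4 inhibition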
RGS4 uninduced: carbachol calcium response in non-induced M3R cells, confirmation, counter-screen for RGS4 inhibitor project, cell-based, HEK293 M3R; shares compounds with RGS4 block; carbachol calcium Fluo-4; submaximal (EC20) carbachol stimulus; buffer wells 0%, carbachol control wells 100%; activity (percent), % at 10 µM; 1,900 tested, 20% active; call rule not given here;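 further: RGS4 induction absent so cells express M3R without RGS4; higher means more calcium signal and flags a non-specific hit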
RGS4 inh ctr2: second counter-screen for RGS4 inhibitors: non-induced cells without carbachol; shares compounds with RGS4 block; HEK293 M3R/RGS4 non-induced, Fluo-4 calcium, no carbachol; normalised: buffer wells 0%, carbachol wells 100%; calcium response (agonist-mode artifact), % at 10 µM; 1,900 tested, 22% active; AID 493001;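 active means duplicate-averaged calcium rise in uninduced cells above buffer wells' mean plus 5 SD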
Large screens that a line does not name were inactive (follow-up assays come after a bar, where shown). A selection: hits, their analogues and other compounds. The true share with any hit is near 3.5%.

Cc1ccn(CC(=O)NC2CC(C)(C)Cc3c2cnn3-c2ccc(F)cc2)n1 (stereo not given)	none
CC1CCC2C(=O)N(c3ccc(C(=O)Oc4cccc5cccnc45)cc3)C(=O)C2C1 (stereo not given)	RGS4 block 5.2 | RGS4 inh valid 25% | RGS4 uninduced inactive | RGS4 inh ctr2 inactive
Oc1[nH]c2ccc(Br)cc2c1N=Nc1ccc(C(F)(F)F)cn1	none
CCn1c(/C=C/c2ccc(F)cc2)nc2ccccc2c1=O	none
O=C1C=C(NC2=CC3OC(c4ccccc4)OCC3OC2=O)CCC1 (stereo not given)	RGS4 block 7.7 | RGS4 inh valid 36% | RGS4 uninduced inactive | RGS4 inh ctr2 inactive
Cc1cccc(NNC(=O)C2CCC2)c1	none
Cc1ccc(-n2[nH]c(C)c(C=Nc3ccc(S(=O)(=O)Nc4nccs4)cc3)c2=O)cc1C	none | RGS4 uninduced inactive | RGS4 inh ctr2 inactive
CN(C)c1ccc(NC(=O)c2ccc(Cn3cc([N+](=O)[O-])cn3)cc2)cc1	none
CCSc1nc2sccc2c(=O)n1-c1ccccc1	none
CC(C)CC(=O)/C(=C\c1ccc(Cl)cc1Cl)n1cncn1	RGS4 block 6.8 (no result: MrgX1 agonist, MrgX1 antagonist, MrgX1 allo act) | RGS4 inh valid 16% | RGS4 uninduced inactive | RGS4 inh ctr2 20%
CCOC(=O)[C@@H]1[C@H]2COc3ccccc3[C@@H]2N2C(=O)N(c3ccc(F)cc3)C(=O)[C@@]12C	none | RGS4 inh valid inactive | RGS4 uninduced 37.5% | RGS4 inh ctr2 inactive
O=C(Nc1cccc(CNCCc2c[nH]c3ccccc23)c1)c1ccccc1Cl	none
COc1ccc(Br)cc1CN1CCN(S(=O)(=O)Cc2ccccc2)CC1	RGS4 block 27.6 | RGS4 inh valid inactive | RGS4 uninduced inactive | RGS4 inh ctr2 inactive
O=C(Nc1cccc(-n2cnnn2)c1)C1CCCN(Cc2cccc(C(F)(F)F)c2)C1 (stereo not given)	none
CN1CCN(c2ccc(S(=O)(=O)N3CCCCC3)cc2NC(=O)COc2cccc(Cl)c2)CC1	none
C=CCN(C(=O)c1ccc2snnc2c1)c1ccccc1	none
COC(=O)[C@@H](Cc1c[nH]c2ccccc12)NC(=O)c1cc(=O)[nH]c2ccccc12	none
CCc1ccc2[nH]c(=O)c(CN(Cc3ccccc3OC)Cc3nnnn3Cc3ccco3)cc2c1	none | RGS4 inh valid inactive | RGS4 uninduced inactive | RGS4 inh ctr2 18%
COc1ccccc1CN(Cc1cc2cc(C)ccc2[nH]c1=O)Cc1nnnn1Cc1ccco1	none | RGS4 uninduced inactive | RGS4 inh ctr2 inactive
CCOC(=O)[C@@H]1[C@H]2COc3ccccc3[C@@H]2N2C(=O)N(c3cccc(Cl)c3)C(=O)[C@@]12C	none | RGS4 inh valid inactive | RGS4 uninduced inactive | RGS4 inh ctr2 inactive
CCOc1cc(/C=C2/C(=O)NN(c3cccc(Cl)c3)C2=O)ccc1O	RGS4 block 5.7 | RGS4 inh valid 5.0% | RGS4 uninduced inactive | RGS4 inh ctr2 20%
